Diaph act CS: counter-screen for diaphorase-based assays: diaphorase activators and chemical reducers; Diaphorase/resazurin coupled assay, resorufin fluorescence, 16 min; active compounds read high; 1 = vehicle wells, 0 = NADH-free wells; AID 1229; 0.005% of 190,000 active; activation factor at 20 µM;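 active means diaphorase activity raised at least twofold by the compound at 20 µM; inactive means activation factor below 2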
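test system = bacterial diaphorase enzyme (C. kluyveri) | quantity = enzyme 0.07 U/mL final | reagent = NADH substrate 0.114 mM plus resazurin dye 0.1 mM, final | incubation = 16 min enzyme reaction, ambient temperature | buffer or medium = HEPES pH 7.4 buffer with MgCl2 and Tween 20 | signal = fluorescence of resorufin, 544 nm excitation, 590 nm emission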
PfGluPho inh: PfG6PD (Plasmodium falciparum) enzyme inhibition; PfGluPho enzyme, NADPH resazurin-diaphorase fluorescence; inhibition, % at 20 µM; 0.78% of 350,000 active;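 active means inhibition reaching at least a set limit at 20 µM in the primary screen, cut at about 59% in these data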;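 further: 0% = DMSO wells with substrate and 100% = DMSO wells lacking glucose-6-phosphate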
L major viab: reduces viability of Leishmania major promastigotes; resazurin fluorescence viability; inhibition, % at 10 µM; 9% of 200,000 active;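 further: promastigotes grown with compound for 44 hours at 28 °C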
Diaph inh CS: diaphorase inhibition or chemical oxidation counter-screen. diaphorase resazurin-to-resorufin fluorescence, NADH, 16 min; bacterial (C. kluyveri) enzyme, not human. inhibition, % at 20 µM. 0.69% of 190,000 active;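 active means primary screen inhibition at 20 µM above a set limit, cut at about 50% in these data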;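 further: plate controls were DMSO with full reaction for no effect and wells lacking NADH for full effect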
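Assay system: diaphorase enzyme from Clostridium kluyveri; Input: enzyme working solution with 0.14 U/mL diaphorase; Timing: 16 min at room temperature; Technique: resorufin fluorescence, excitation 544 nm, emission 590 nm; Benchmarks: positive control minus NADH, DMSO neutral control.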
G6PDH CS: L. mesenteroides G6PDH inhibition counter-screen; AID 1020; 0.12% of 200,000 active; inhibition, % at 5 µM; Purified L. mesenteroides G6PDH, diaphorase/resazurin coupled fluorescence, 45 min
DTT redox prof: compounds producing H2O2 with reducing agent – biochemical, NIH compound library profiling, artefact control for MLSCN library redox annotation, primary screen; DTT-dependent redox cycling H2O2, phenol red/HRP absorbance; 100% = 100 µM peroxide control, 0% = buffer; activation, % at 10 µM; 0.03% of 200,000 active; AID 878;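 active means activation of at least 50% relative to the plate's high and low controls in the primary single-dose screen; inactive means activation below 50%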;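 further: compound incubated with DTT at 0.8 mM final as the reducing agent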
* hit, by the source's call; . = no result shown. The entries come from a sample that favours hits as a whole. Unless noted, no stated cut-off is given here; in the data, active means inhibition above about 50%; inactive means the rest.

SMILES	Diaph act CS	PfGluPho inh	L major viab	Diaph inh CS	G6PDH CS	DTT redox prof
COc1ccc(CC(=O)Nc2ccc3c(c2)OC2(CCCC2)O3)c(OC)c1	.	17.5	.	.	.	.
O=C(O)c1c(NC(=O)N2CCOCC2)sc2c1CCCC2	.	19.7	.	.	.	.
CN1C(=O)c2ccccc2OC1(C)Cc1ccccc1 (stereo not drawn)	0.8	-17.2	-6.9	16.6	9.2	-0.2
Nc1cnn(Cc2ccc(F)cc2)c1	0.8	13.0	14.8	19.8	6.2	-1.4
CCOC(=O)N1CCN(CCC(=O)Nc2ccc(Br)c(C)c2)CC1	0.8	7.2	85.4*	21.8	7.4	-0.4
Cc1c(-c2ccnc3cc(C(=O)O)nn23)cnn1C	1	16.1	-7.5	0.0	10.8	-0.8
CCCCN(C)CCC(=O)Nc1ccc(C)cc1	1	-27.4	90.0*	-1.3	1.2	.
O=C(O)CNc1nc(NCc2ccc(Cl)cc2)ccc1[N+](=O)[O-]	.	-1.9	.	.	.	.
O=C(O)COc1ccccc1C=NNc1ccc([N+](=O)[O-])cc1S(=O)(=O)Nc1ccc(Cl)cc1	.	-2.8	.	.	.	.
Cc1ccc(C(=O)NCCSc2ccc(Cl)cc2)cc1S(=O)(=O)Nc1ccccc1	1	-6.4	96.6*	4.6	0.2	2.7
CC(OC(=O)CCN1C(=O)c2cccc([N+](=O)[O-])c2C1=O)C(=O)Nc1cc(Cl)cc(Cl)c1 (stereo not drawn)	0.8	-2.5	54.0*	17.2	4.9	.
Cc1ccc(N2CC(C(=O)Nc3nnc(SCC(=O)Nc4cc(C)on4)s3)CC2=O)cc1 (stereo not drawn)	1.1	4.0	59.6*	-5.1	6.3	0.2
CCNC(=S)NNC(=O)c1ccccc1Cl	0.9	2.0	50.5*	13.1	3.2	0.0
CCOC(=O)c1cnc2cc(C)nn2c1-c1ccccc1	1	-14.8	-6.4	1.8	6.1	1.8
Cc1ccnc(SCC(=O)Nc2sc3c(c2C#N)CCCC3)n1	0.9	-11.9	7.5	11.0	1.2	-0.2
C=CCN1C(c2ccc(OCC)cc2)=CS/C1=C(\C#N)c1nnc2n1CCCCC2	1	10.0	5.8	3.9	-37.6	-2.6
O=S(=O)(NCCc1c[nH]c2ccccc12)c1ccc(F)cc1	.	16.7	.	.	.	.
Cc1cccc(N(C)C(=O)C2CCCN2S(=O)(=O)c2cccc3nsnc23)c1 (stereo not drawn)	.	-6.7	.	.	.	.
CCOc1ccccc1CN1CCN(S(=O)(=O)CC)CC1	0.9	-4.3	82.0*	12.8	4.0	0.4
Nc1c2c(nc3ccn(Cc4ccccc4)c(=O)c13)CCC2	0.9	3.8	89.4*	14.6	3.2	0.0
O=C(CC1S/C(=N/N=C/c2c[nH]c3ccc(OCc4ccccc4)cc23)NC1=O)Nc1ccccc1 (stereo not drawn)	1	-15.1	-6.6	-2.9	-0.6	0.1
O=C(COC(=O)c1ccc(O)cc1)Nc1ccccc1-c1ccccc1	1	-1.5	56.7*	4.8	10.6	0.6
Cn1c(=O)c(=O)n(C)c2cc(S(=O)(=O)CCC(=O)Nc3c(F)c(F)c(F)c(F)c3F)ccc21	.	6.3	.	.	.	.
O=C(CN1CCN(c2ccccc2)CC1)N1CCc2[nH]c3ccccc3c2C1	0.7	0.5	90.8*	30.1	2.9	-7.2
O=C(NCCCN1CCOCC1)c1ccc(CSCc2cccc(Cl)c2)o1	1.2	1.4	71.0*	-21.8	8.1	-1.6
SMILES	Diaph act CS	PfGluPho inh	L major viab	Diaph inh CS	G6PDH CS	DTT redox prof
CC(C)NCC(O)c1ccc(O)c(O)c1 (stereo not drawn)	.	18.9	.	.	.	.
O=C(CC(C(=O)O)c1c[nH]c2ccccc12)c1ccccc1 (stereo not drawn)	0.2	-18.0	-4.7	77.9*	6.4	-0.4
COc1cc(NC(=O)c2ccc([N+](=O)[O-])o2)ccc1NC(=O)c1cccs1	1	10.1	100.0*	1.3	-1.8	-0.4
CCOc1ccc(N2C(=O)/C(=C/c3cc(OC)c(OC)c(OC)c3)N(CC(=O)OC)C2=S)cc1	0.8	24.2	99.8*	21.9	17.7	-2.8
COc1ccc2c(-c3ccccc3)cc(SC(C)C(N)=O)nc2c1 (stereo not drawn)	1.1	29.2	80.8*	-6.9	2.2	-0.1
CC(C)c1nnc(NC(=O)CS(=O)(=O)c2ccccc2)s1	.	-4.7	.	.	.	.
